# This excerpt belongs to a sample that is enriched for hits.
# CHOP inh: inhibitors of CHOP promoter induction, primary screen, cell-based, unfolded protein response, luciferase reporter | 220,000 tested, 3.8% active | inhibition, % at 10 µM | CHO-K1 CHOP-promoter luciferase, tunicamycin-induced, 15-18 h | AID 2732, 2010;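 active means compounds that reduced the stress-induced luciferase reporter signal by more than about 70% of percent inhibition, limit read from the data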;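 further: 0% = tunicamycin plus vehicle and 100% = wells without tunicamycin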
# Dynein transport: inhibitors of GR-EGFP nuclear translocation, primary screen, dynein cargo transport inhibitor project, imaging, high-content, 3617.4 mouse cells. z-score, hits read low. 220,000 tested, 0.47% active. test concentration mostly 20 µM; stimulated with dexamethasone, 1 µM; active compounds read low;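 active means plate z-score of nuclear minus cytoplasmic receptor signal below a set negative limit, without overly bright fluorescence or cell loss, cut at about -3.5 in these data, passing the limit was not always enough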;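 further: z-score of nuclear minus cytoplasmic ring GR-EGFP intensity difference per well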
#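 medium = tetracycline-free induction medium containing charcoal-stripped FBS | probe or stimulus = dexamethasone, 1.0 µM final | timing = 48 h induction, then 1 h compound, then 30 min agonist, 37 °C | detection = automated 10x imaging of fixed Hoechst-stained cells | read-out basis = nuclear versus cytoplasmic GR-EGFP signal, averaged per well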
# CHOP UPR activ: activators of apoptotic CHOP UPR arm, primary screen, cell-based, CHO-CHOP luciferase reporter, luminescence, uHTS; UPR activation; percent of tunicamycin response over DMSO baseline; activation, % at 10 µM; 330,000 tested, 0.34% active;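 active means at 10 µM dose, activation of 40% or more, normalized to positive control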;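 further: 100% = tunicamycin at 10 µg/mL and 0% = DMSO alone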
#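 Evaluation: % reporter activation, DMSO baseline versus tunicamycin full activation; System: CHO-CHOP luciferase reporter cell line; Input: 500 cells/well; Incubation: 6 h compound treatment, 37 °C; Measured by: Steady-Glo luciferase luminescence; Dosing: one dose, 10 µM in 0.5% DMSO; Buffer or medium: F12 medium, 10% FBS; Benchmarks: positive tunicamycin 10 µg/mL, negative DMSO alone.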
# p-CIP stab down: p/CIP-EGFP fusion destabilizers, primary screen, fluorescence, F442A cells. AID 1984, 2009. decrease of EGFP signal, % at 10 µM. 290,000 tested, 0.01% active. 16 h. Q05BA5;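 active means EGFP signal decrease of at least 30% at 10 µM or well 3 SD below plate mean, unless failing retest; inactive means the rest, including hits failing retest or dose response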
# B2AR ag: beta2AR agonists driving receptor internalization, primary screen, cell-based, FAP fluorogen, flow cytometry | Beta-2 adrenergic receptor (Homo sapiens), P07550 | Am2.2-beta2AR cells | response, % (no concentration beside the values) | 340,000 tested, 0.43% active | AID 504454, 2011;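 active means response above a set limit, near 3 SD of response in nonfluorescent compounds, cut at about 42% in these data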
# Target sequence (P07550 whole entry, looked up): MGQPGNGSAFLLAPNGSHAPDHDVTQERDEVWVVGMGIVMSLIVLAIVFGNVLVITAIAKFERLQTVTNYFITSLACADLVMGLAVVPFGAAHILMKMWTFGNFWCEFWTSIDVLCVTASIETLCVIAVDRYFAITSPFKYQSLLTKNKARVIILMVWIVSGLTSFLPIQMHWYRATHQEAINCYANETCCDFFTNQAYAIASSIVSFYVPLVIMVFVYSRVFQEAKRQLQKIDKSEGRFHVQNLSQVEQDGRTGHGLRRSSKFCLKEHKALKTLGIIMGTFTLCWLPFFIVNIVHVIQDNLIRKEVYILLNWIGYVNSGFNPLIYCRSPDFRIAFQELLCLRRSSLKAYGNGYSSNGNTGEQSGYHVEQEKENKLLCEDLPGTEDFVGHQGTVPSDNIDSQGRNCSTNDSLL
# XBP1 UPR activ: activators of adaptive XBP1 UPR arm, primary screen, cell-based, CHO-XBP1 luciferase reporter, luminescence, uHTS; IRE1-XBP1 UPR activation; percent of tunicamycin response, DMSO as zero; activation, % at 20 µM; 330,000 tested, 0.33% active; AID 463104, 2010;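 active means versus positive control, 20 µM dose yields 30% or more activation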;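 further: 100% = tunicamycin at 10 µg/mL and 0% = DMSO only wells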
#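 Material: IRE1-XBP1 luciferase reporter CHO line / Quantity: one thousand reporter cells per well / Buffer or medium: F12 with 10% serum / Compound: 20 µM single concentration, DMSO 1% / Times: 6 h treatment, 37 °C / Detection: Steady-Glo luciferase glow luminescence, 10 min after reagent addition / Benchmarks: tunicamycin high, DMSO low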
# Numbers without * were called inactive; nt = no result given.
SMILES,CHOP inh,Dynein transport,CHOP UPR activ,p-CIP stab down,B2AR ag,XBP1 UPR activ
COc1cc2cc3c(N)c(C(=O)Nc4sc(C)c(C)c4C#N)sc3nc2cc1OC,81*,1.9,0,-6,-4,4
Cc1cc(C)cc(NC(=S)NCCSc2ccc(Cl)cc2)c1,88*,-1,-2,-8,-4,-1
Cc1ccc(C2=NNC(=O)C(c3ccc(Cl)cc3)C2)cc1 (stereo unspecified),96*,1.3,-2,3,-3,1
CCOc1ccc(NC(=O)c2cc3ccccc3cc2O)cc1,75*,-0.66,4,-2,-8,3
O=C(O)CCNC(=O)/C(=C/C=C/c1ccccc1)NC(=O)c1ccccc1,74*,-0.43,-1,6,-1,-4
O=C(Nc1ccc2c(c1)C(=O)N(CC1CCCO1)C2=O)c1ccc(Cl)c(Cl)c1 (stereo unspecified),91*,-0.16,2,3,0,1
OC1(c2cccc(C(F)(F)F)c2)CCN(c2ccc(-c3ccccc3)nn2)CC1,85*,-1.1,5,-3,-1,-2
COc1cccc(C2c3c(-c4cc(Cl)c(C)cc4O)n[nH]c3C(=O)N2Cc2cccnc2)c1 (stereo unspecified),75*,-0.59,-2,1,-2,-2
Oc1cc2c(cc1C(c1ccc(Cl)c(Cl)c1)N1CCCC1)OCO2 (stereo unspecified),-50,0.89,1,-3,-4,-3
CC(=C/c1ccc(C(C)C)cc1)/C=N/NC(=O)CSc1ccccn1,92*,-0.38,3,6,-13,2
c1ccc(N2CCN(c3nc4ccccc4n4cnnc34)CC2)cc1,55,-0.26,1,-18,-11,7
C=CCn1c(Cc2nc3ccc(Cl)cc3[nH]2)n[nH]c1=S,82*,0.5,1,-13,3,1
CCN(Cc1ccccc1)C(=O)C1CCN(C/C(C)=C/c2ccccc2)CC1,-6,-0.73,-1,0,-3,-1
O=Cc1cc2ccccc2nc1SCCCF,43,-0.4,-2,-7,-118,7
Cc1ccc(/C=C2\Sc3ccccc3C2=O)s1,70*,-0.052,3,0,5,4
CCOC(=O)C1CCN(CC(C)(C)NS(=O)(=O)c2ccc(C)cc2)CC1,nt,nt,6,-21,3,-4
CCc1ccc2[nH]c(=O)c(CN(Cc3ccccc3)Cc3nnnn3Cc3ccco3)cc2c1,73*,-0.67,0,1,6,-3
Cc1[nH]n(-c2ccccc2)c(=O)c1N=Nc1ccccc1,95*,0.39,2,8,-2,-2
O=C(N/N=C/c1ccc(-c2cccc(C(F)(F)F)c2)o1)c1ccccc1O,90*,0.8,3,6,3,-3
O=C(CSC1CCCCC1)Nc1ccccc1Br,17,-0.065,7,-5,1,1
O=C(Nc1ccccc1)N1CCCC(c2nc(-c3ccc(F)cc3)no2)C1 (stereo unspecified),19,-0.64,1,10,-7,-4
Cc1ccc(/C=C2\SC(=S)N(CCC(=O)NNC(=O)c3ccccc3O)C2=O)cc1,nt,nt,2,13,3,4
Cc1cccc(NC(=O)c2nc[nH]c2C(=O)N[C@@H](Cc2ccccc2)C(=O)OC(C)(C)C)c1,74*,-0.76,0,-6,1,28
Cc1ccc2nc(NC(=O)c3ccccn3)sc2c1,97*,-0.17,9,-5,2,-11
O=C(COC(=O)c1cc(C(F)(F)F)cc(C(F)(F)F)c1)NCc1ccc(Cl)cc1,73*,-0.26,0,-7,-9,4
SMILES,CHOP inh,Dynein transport,CHOP UPR activ,p-CIP stab down,B2AR ag,XBP1 UPR activ
COc1ccc(/C=C/C(=O)N(CC(C)C)CC(C)C)cc1Br,84*,0.3,-3,-14,1,-1
N#Cc1cnc2c(-c3ccccc3)c(-c3ccccc3)nn2c1N,78*,-0.55,0,-6,-7,10
COc1cc(/C=C/C(=O)c2cccc([N+](=O)[O-])c2)cc(OC)c1OC,-1,-2.6,19,-2,52*,-3
CCOc1ccc(NC2=CC(=O)C(=O)c3ccccc32)cc1,nt,nt,nt,nt,2,nt
CC(C)C(NC(=O)COc1ccc2ccccc2c1)C(=O)N/N=C/C=C/c1ccccc1 (stereo unspecified),86*,-1.1,0,3,-5,29
CCN(CC)c1nc(C#N)nc(N(CC)CC)n1,79*,2.4,-2,-14,15,0
O=C(NNC(=S)NC1CCCCC1)c1sc2ccccc2c1Cl,17,1.2,1,-1,7,0
Cc1ccc(C(=O)NC(=S)Nc2ccc(-c3cc4ccccc4oc3=O)cc2)c(C)c1,95*,nt,3,-1,-1,-8
COC(=O)c1[nH]c2cc(OC)ccc2c1NC(=O)CN1CCN(c2cccc(C)c2)C(C)C1 (stereo unspecified),89*,-0.9,0,3,12,2
CCc1cccc(C)c1NC(=O)CN(C)S(=O)(=O)c1ccc(-c2ccc(=O)[nH]n2)s1,nt,nt,4,9,1,-6
Cc1nn(C)c(C)c1NC(=O)CSc1nc(Cc2ccccc2)nc2c1cnn2-c1ccccc1,nt,-1.1,-2,nt,5,1
Cc1ccc(NC(=O)CSc2nnc(-c3ccccc3Br)o2)cc1C,68,-0.7,-1,-4,-3,-2
CCCCCN1CC(=O)N2Cc3[nH]c4ccccc4c3C[C@H]2C1=O,nt,nt,0,-11,4,-3
O=c1[nH]c(C2CCN(S(=O)(=O)Cc3ccccc3)CC2)nc2c1nnn2Cc1cccc(Cl)c1,nt,nt,-1,-12,5,8
CCOc1cc(CNCCO)cc(Br)c1OCc1ccc(Cl)cc1,75*,5.8,3,3,36,9
CCOc1ccc(C(C(=O)NC2CCCCC2)N(C(=O)Cc2cccs2)c2ccc(-n3cnnn3)c(OC)c2)cc1 (stereo unspecified),84*,0.16,1,-3,-16,0
O=C(Nc1nc(=O)c2ccccc2s1)c1ccc(F)cc1,91*,-1,4,-6,2,1

# From PubChem BioAssay
